Published values gathered from unrelated publications.
Read-out: cell growth or viability

SMILES | cell line | assay | conditions | IC50 [µM]
CCCCC[C@H](O)CC(=O)CCc1ccc(O)c(OC)c1 | COR-L23 | SRB | – | 199
O=C(Nc1ccc(I)cc1)Nc1cccc(C(=O)Nc2ccc3[nH]ncc3c2)c1 | KM12 | ATP luminescence | 72 h | > 50
CC1=CC(C)(C)N(Cc2ccccc2)c2ccc(O)cc21 | Hep3B | MTT | 72 h | 5.2
COc1cc2c(Oc3ccc(NC(=O)C4(C(=O)Nc5ccc(F)cc5)CC4)cc3F)ccnc2cc1OCCCN1CCOCC1 | Rh41 | – | 72 h | 0.59
CCC(C(=O)COc1c(F)c(F)cc(F)c1F)n1cc([C@@](C)(NCc2ccc3ncccc3c2)C2CCC2)nn1 (mixture of isomers) | BESM | – | 72 h | > 10
Cc1[nH]c2ccccc2c1CCNCc1ccc(/C=C/C(=O)NO)cc1 | A2780C/P | crystal violet | 48 h | 0.0088
COc1cc2nccc(Oc3ccc(NC(=O)C4(C(=O)Nc5ccc(F)cc5)CC4)cc3)c2cc1OC | Rh41 | – | 72 h | 2.4
CC(C)C[C@H](NC(=O)[C@H](Cc1ccccc1)NC(=O)c1cnccn1)B(O)O | NCI-H2110 | ATP luminescence | – | 0.017
O=C1Nc2ccccc2/C1=N/NC(=O)c1cc2ccccc2[nH]1 | ZR75 | – | – | 22.7
O=C(Nc1cccc(F)c1)Nc1cccc(C(=O)Nc2ccc3[nH]ncc3c2)c1 | KM12 | ATP luminescence | 72 h | 41.5
COc1ccc2c(c1)/C(=N/NC(=O)c1cc3ccccc3[nH]1)C(=O)N2C | ZR75 | – | – | 1.48
O=C(Nc1ccc(C(F)(F)F)cc1)Nc1cccc(C(=O)Nc2ccc3[nH]nc(-c4ccccc4)c3c2)c1 | KM12 | ATP luminescence | 72 h | > 50
[Fe+2].c1cc[cH-]c1.c1cc[cH-]c1 | BL2 | MTT | 48 h | > 100
COc1cc(Nc2nccc(-c3cnn4nc(OC)ccc34)n2)cc(C(F)(F)F)c1 | NCI-H2110 | ATP luminescence | – | 0.63
CN1C(=O)/C(=N\NC(=O)c2cc3ccccc3[nH]2)c2cc(F)ccc21 | ZR75 | – | – | 4.31
O=C(Nc1cccc(C(=O)Nc2ccc3[nH]ncc3c2)c1)Nc1cccc(C(F)(F)F)c1 | KM12 | ATP luminescence | 72 h | 39.5

SMILES | cell line | assay | conditions | IC50 [µM]
CCCCC(C(=O)COc1c(F)c(F)cc(F)c1F)n1cc([C@](C)(CC(C)C)NCc2ccc3ncccc3c2)nn1 (stereo partly shown) | BESM | – | 72 h | > 10
C[C@@H](Oc1cc(-c2cnn(C3CCNCC3)c2)cnc1N)c1c(Cl)ccc(F)c1Cl | Rh41 | – | 72 h | 0.45
CN1CCN(Cc2ccc(Nc3ncc(Cl)c(Nc4ccccc4S(=O)(=O)N(C)C)n3)cc2)CC1 | PSN1 | – | – | 0.006
O=C1Nc2ccc(Br)cc2/C1=N/NC(=O)c1cc2ccccc2[nH]1 | ZR75 | – | – | 21.9
CCCCC(C(=O)COc1c(F)c(F)cc(F)c1F)n1cc([C@@](C)(NCc2ccc3ncccc3c2)C2CCC2)nn1 (stereo partly shown) | BESM | – | 72 h | > 10
O=C(Nc1ccc(Cl)cc1)Nc1cccc(C(=O)Nc2ccc3[nH]ncc3c2)c1 | KM12 | ATP luminescence | 72 h | > 50
O=C1NC(=NCc2cccs2)S/C1=C\c1ccc2ncccc2c1 | SR | – | – | 0.372
CC(=O)O[C@H]1C(=O)[C@@]2(C)[C@H]([C@H](OC(=O)c3ccccc3)[C@]3(O)C[C@H](OC(=O)[C@H](O)[C@@H](NC(=O)c4ccccc4)c4ccccc4)C(C)=C1C3(C)C)[C@]1(OC(C)=O)CO[C@@H]1C[C@@H]2O | COR-L23 | SRB | – | 0.0021
C[C@H]1[C@@H](O)O[C@@H]2O[C@@]3(C)CC[C@H]4[C@H](C)CC[C@@H]1[C@@]24OO3 | Hep3B | CCK-8 | 48 h | > 50
O=C(Nc1cccc(C(=O)Nc2ccc3[nH]ncc3c2)c1)Nc1ccccc1Cl | KM12 | ATP luminescence | 72 h | > 50
O=C(N/N=C1\C(=O)N(c2ccccc2)c2ccccc21)c1cc2ccccc2[nH]1 | ZR75 | – | – | 1.32
O=C(Nc1ccc2[nH]ncc2c1)c1cccc(NC(=S)Nc2ccc(C(F)(F)F)cc2)c1 | KM12 | ATP luminescence | 72 h | 23.1
CN1C(=O)/C(=N\NC(=O)c2cc3ccccc3[nH]2)c2cc(Cl)ccc21 | ZR75 | – | – | 0.84
O=C(Nc1cccc(C(=O)Nc2ccc3[nH]ncc3c2)c1)Nc1ccccc1F | KM12 | ATP luminescence | 72 h | 48.3
CCCCC/C=C/C(=O)CCc1ccc(O)c(OC)c1 | COR-L23 | SRB | – | 16.2
